The source of these data is the RNAGym collection of RNA variant scans (doi:10.1126/science.aae0568).

Variants at the floor of the assay were thinned out. Bounds are passed on as bounds.

B1: tRNA (parent)
chain: GUUCCGUUGGCGUAAUGGUAACGCGUCUCCCUCCUAAGGAGAAGACUGCGGGUUCGAGUCCCGUACGGAACG

In this data set the parent is B1. Nature of the data set: yeast fitness relative to wild type (ratio to wild type); higher = fitter; tRNA-Arg(CCU), competitive growth, 37 C, YPD. Summed up: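 Changes in genotype frequencies gave Darwinian fitness relative to wild type. Frequencies were read by 100-nucleotide paired-end sequencing of gene amplicons before and after pooled Saccharomyces cerevisiae strains, carrying tRNA-Arg(CCU) gene variants at the native locus, were competed in YPD at 37°C for 24 hours in six replicates. A genotype was kept only with ≥ 100 starting reads, and estimates < 0.5 were set to 0.5.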
GUUCCGUAGGCGUAAUGCUAACGCGUCUCCCUCCUAAGGAGAAGACUCCGGGUUCGAGUCCCGUGCGGAACG [U8A G18C G48C A65G]: the yeast fitness was at most 0.5.

As for GUUCCGUUGGUGUAAUGGUGACGCGUCUCCCUCCUAAGGAGAAGACUACGGGUUGGUGUCCCGUACGGAACG [C11U A20G G48A C55G A57U], the yeast fitness is at most 0.5. Regarding GUGCCGUUGGCGUAAUGGUAACGCGUCUCGCUCCUAAGGAGAAGACUGCGGGUUCGAGUCCCGUACGGACCG [U3G C30G A70C], the yeast fitness was determined as 0.628. Consider GUUCCGUUGACGUAAUGGUAACGCGUUUCCCUUCUAAGGAGAUGACUGCGGGUCCGAGUCCCGUACGCAACG [G10A C27U C33U A43U U54C G68C], for which the yeast fitness is at most 0.5.

For the variant GUUCCGUCGGCGUAAUGGUAACGGGUCUCCCUCCUAAGGAGAAGACUGCGGGUUCGGGUCCCGUACGGAACG [U8C C24G A57G], the yeast fitness is at most 0.5.

GUUUCGUUGGCAUAAUGGUAACGCGUCUCCCUCCUAAGGAGAAGACUGCGGGUUCGAGUCCUGUACGGAACG [C4U G12A C62U]: the yeast fitness is 0.73. The figure for GUUCAGUUGGCGUAAUGGUAACGCGUCUCCCUCCUAAGGAGAAGACUGCGGGUUCGAGUGCCGUAUAGAACG [C5A C60G C66U G67A] is at most 0.5. Consider GUUCUGUUGGCGUAAGGGUAACGCGUCUCCCUCAUAAGGAGAAGACUGCGGGCUCGAGUUCCGUACGGAACG [C5U U16G C34A U53C C60U], for which the yeast fitness was at most 0.5.

For the variant GUUCCAUUGGCGUAAUGGUAACGUGUCUCCCUCCUAAGGAGAAGAUUGCGGGUUCGAGUCCCGUACGGAACG [G6A C24U C46U], the yeast fitness worked out at 0.764. The figure for GUUCCGUUGGCGUACUGGUAACGCGACUCCGACCUAAGGAGAAGACUGCGGGUUCGAGUCCCAUACGGAACG [A15C U26A C31G U32A G63A] is at most 0.5; for GUUCCGUUGGCGUAAUGGUAACGCGUCUCUCUCCUGAGGAGAAAACUGCGGGUUCGAGUCCCGUAUGGAACG [C30U A36G G44A C66U] it is at most 0.5; for GUUCCGUUGGGGUAAUGGUAACGCGUCUGCCUCCUAAAGAGAAAAUUGCGGGUUCGAGUCCAGUACGGAACG [C11G C29G G38A G44A C46U C62A] it is at most 0.5.

GUUCCGUUGGCGUAAUGGUAACGUGUCUCCCUCCUAAGGAGAAGACUGCGGGUUCGAGACCCGUUCGGAACG [C24U U59A A65U]: the yeast fitness is at most 0.5.

GUUCUGUUGGCGGAAUGGUAACGCGUCUCCCUCCUAAGGAGAAGACUGCGGGUUCGAGUCUCGUACGGAACG [C5U U13G C61U]: the yeast fitness came to 0.726. Take GUUCCGAUGGCGUAAUGGUAACGCGUCUACCUCCUAAGGAGAAGACCGCGGGUUCGAAUCGCGUACGGAUCG [U7A C29A U47C G58A C61G A70U]: the yeast fitness was 0.588. The figure for GUUCCGUUGCAGUAAUGGUAACGCGUCUCCUUCCUUAGGAGAAGACUGCGGGUUCCUGUCCCGUACGGAACG [G10C C11A C31U A36U G56C A57U] is 0.606; for GUUCCGUUGGCAUAAUGGUAACGCGUGUCCCUCCUUAGGAGAAGACUGCGGGUUCGAGUCCCGUUCGGAACG [G12A C27G A36U A65U] it is at most 0.5. The figure for GUUUCGUUGGCGUAAUGGUAACGCGUCUCCCUCCUAAGGUGAAGACUGCGGGUUCGACUCCCGUACGGAACG [C4U A40U G58C] is 0.734. The figure for GUUCCGUUCGCGUAAUGGUAACGCGUCUCCCUCCUAAGGAGAAGACUGCGGGUCCGAGCCCCGUACGGGACG [G9C U54C U59C A69G] is at most 0.5; for GUUCCGUUGGCAUAUUGGUAACGAGUCUCCCUCCUAAGGAGAAGGCUGCGGGUUCGAGUCCCGUACGGAACG [G12A A15U C24A A45G] it is at most 0.5; for GUUGCGUUGGUGUUAUGGUAACACGUCUCCCUCCUAAGGAGAAGACUGCGGGUUCGAGUCCAGUACGGAACG [C4G C11U A14U G23A C62A] it is at most 0.5. Regarding GUCCCGUUGGCGUAAUGGUAACGCGUCUCCCUCCUAAGGAGAAGACUGCGGGUUCGCGUCCCGAACGGAACG [U3C A57C U64A], the yeast fitness is at most 0.5. The figure for GUUCCGUUGGGGUAAUAGUAACGCGUCUCCCUCCUAUGGAGAAGACUGCGGGUUCGAGUCCCGUACGGAGCG [C11G G17A A37U A70G] is at most 0.5. The figure for GUUCCGUUGGCGUAAGGGUAACGCGUCUCCCUCCUAAGGUGAAGACUGCGGGUUCGAGUCCGGUACGGAACG [U16G A40U C62G] is 0.566; for GAUCCGUUGGCGUAAUGGUAAUGCGUCUCCCUCCUAAGGCGAAGACUGCGGGUUCGACUCCCGUAUGGAACG [U2A C22U A40C G58C C66U] it is at most 0.5; for GUUGCGUUGGCGUAAUGGUAACGCGUCUCCGUCCUAAUGAGAAGACUGCGGGUUCGAGUCCCGUACGGAACG [C4G C31G G38U] it is at most 0.5. The figure for GUUCCGUUGCCGUAAUGGUAAAGGGUCUCCCUCCUAAGGAGAAGACUGCGGGUUCGAGUCCCGUACGCAACG [G10C C22A C24G G68C] is at most 0.5. In the case of GUUCCGUUGGCGUAAUGGUAACGUGGCUCCCUCCUGAGGAGAGGACUGCGGGUUCGAGUCCCGUACGGAACG [C24U U26G A36G A43G], the yeast fitness is at most 0.5. On to GUUCCGUUGGCGUCAUGGGAACGCGUCUCCCUCCUAAGGAGAAGACUGCGGGUUCGAGCCCCGUACGGGACG [A14C U19G U59C A69G], for which the yeast fitness is at most 0.5. The figure for GUUCCGUUCGCGUAAUGGUAACGCGUCACCCUCCUAAGGCGAAGACUGCGGGUUCGAGCCCCGUACGGAACG [G9C U28A A40C U59C] is at most 0.5. On to GUUCCGUUGGCGUAAUGGUAACGCGUCUCCCUCCUAAGGAGAAGACUGCAGGUUCGCGUGUCGUACGGAACG [G50A A57C C60G C61U], for which the yeast fitness was at most 0.5. As for GUUCCGUUGGCGUAAUGGUAAUGAGUCUCCCUCCUAAGGAGAAGACUGCGGGUUCGAGUCCCGUACGGAUCG [C22U C24A A70U], the yeast fitness was at most 0.5. The figure for GUUCCGUUGGUGUAAUGGUACCGCGUCUCCCUCCUGAGGAGAAGACUGCGGGUUCGAGUCCCGUACGGAACG [C11U A21C A36G] is at most 0.5. On to GUUCCGUUGGCGUAAUGGUAACGCGUUUCCCUCCUAAGGAGAAGACUGCCGGUUCGAGUCCCGUCCGGAACG [C27U G50C A65C], for which the yeast fitness was at most 0.5. The figure for GUUCCGUGGGCGAAAUGGUAACGCGUCUCUCUCCUAAGCAGAAGACUGCGGGUUCGAGUCCCGUACGGAACG [U8G U13A C30U G39C] is at most 0.5. The figure for GUUGCGUCGGCGUAAUGGUAACGCGUCUCCCUCCUAUGGAGCAGACUGCGGGUUCGAGUCCCGUAGGGAACG [C4G U8C A37U A42C C66G] is at most 0.5; for GUUCCGUUGGCGUAAUGGUAACGCGUCUCCCUCCUAAGGAGAAGACUGUGGGUUCGAGUCCCGUGCAGUACG [C49U A65G G67A A69U] it is at most 0.5; for GUUCGGUUGGCGUAAUGGUAACGCGUCUCCCUCCUAAGGAGAAGACUGCGGGUUCGACUCCCGUACGGCACG [C5G G58C A69C] it is 0.794.
